Tested on: HEK-293T
Test: Multiplex assay against HEK293T;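 for Population Tubulin-Different-Phenotype (%): share of the cells with healthy nuclei that show this phenotype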
Assay type: toxicity, cell-based
Conditions: human
Method in brief: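 Live cells were stained at seeding with Hoechst33342, BioTracker Green Microtubule Cytoskeleton Dye, MitoTracker Red and Annexin V Alexa Fluor 680. Following compound addition, they were imaged on a CQ1 microscope at 37°C and 5% CO2 and gated by CellPathfinder machine learning into Hoechst high-intensity objects or normal cells, with normal cells split into healthy, pyknosed or fragmented nuclei and pyknosed cells into mitotic or apoptotic. Tubulin, mitochondrial-mass and membrane-permeability phenotypes are per cents of healthy-nucleus cells.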

[1] = 12 h, 1 µM, compound concentration 1 uM, replicate 1
[2] = 12 h, 1 µM, compound concentration 1 uM, replicate 2
[3] = 12 h, 10 µM, compound concentration 10 uM, replicate 1
[4] = 12 h, 10 µM, compound concentration 10 uM, replicate 2
[5] = 24 h, 1 µM, compound concentration 1 uM, replicate 1
[6] = 24 h, 1 µM, compound concentration 1 uM, replicate 2
[7] = 24 h, 10 µM, compound concentration 10 uM, replicate 1
[8] = 24 h, 10 µM, compound concentration 10 uM, replicate 2

In the case of `Cc1nc(N2CC[C@H](O)C2)ncc1-c1cc(C(F)(F)F)cc2[nH]ncc12`, the “Population Apoptotic (%)” value [1] is reported as 20%, the “Population Fragmented Nuclei (%)” value [1] is reported as 9% and the “Population Healthy Nuclei (%)” value [1] is reported as 70%. The “Population Hoechst High Intensity Objects (%)” value [1] was 7%, the “Population Membrane Permeable-Phenotype (%)” value [1] was 3% and the “Population Mitochondria Different-Phenotype (%)” value [1] was 7%. For the same compound, the “Population Mitotic Cells (%)” value [1] was 79%, the “Population Normal (%)” value [1] was 92% and the “Population Pyknosed Nuclei (%)” value [1] was 20%. The “Population Tubulin-Different-Phenotype (%)” value [1] was 5%, the “Total Cell Count” value [1] was 628 and the “Population Apoptotic (%)” value [2] was 8%. The “Population Fragmented Nuclei (%)” value [2] was 7%, the “Population Healthy Nuclei (%)” value [2] was 87% and the “Population Hoechst High Intensity Objects (%)” value [2] was 2%. For the same compound, the “Population Membrane Permeable-Phenotype (%)” value [2] was 1%, the “Population Mitochondria Different-Phenotype (%)” value [2] was 10% and the “Population Mitotic Cells (%)” value [2] was 91%. For the same compound, the “Population Normal (%)” value [2] was 97%, the “Population Pyknosed Nuclei (%)” value [2] was 4% and the “Population Tubulin-Different-Phenotype (%)” value [2] was 9%. The “Total Cell Count” value [2] was 1293, the “Population Apoptotic (%)” value [3] was 24% and the “Population Fragmented Nuclei (%)” value [3] was 11%. For the same compound, the “Population Healthy Nuclei (%)” value [3] was 70%, the “Population Hoechst High Intensity Objects (%)” value [3] was 9% and the “Population Membrane Permeable-Phenotype (%)” value [3] was 4%. The “Population Mitochondria Different-Phenotype (%)” value [3] was 4%, the “Population Mitotic Cells (%)” value [3] was 75% and the “Population Normal (%)” value [3] was 90%. The “Population Pyknosed Nuclei (%)” value [3] was 18%, the “Population Tubulin-Different-Phenotype (%)” value [3] was 3% and the “Total Cell Count” value [3] was 699. For the same compound, the “Population Apoptotic (%)” value [4] was 5%, the “Population Fragmented Nuclei (%)” value [4] was 7% and the “Population Healthy Nuclei (%)” value [4] was 88%. The “Population Hoechst High Intensity Objects (%)” value [4] was 1%, the “Population Membrane Permeable-Phenotype (%)” value [4] was 1% and the “Population Mitochondria Different-Phenotype (%)” value [4] was 8%. For the same compound, the “Population Mitotic Cells (%)” value [4] was 94%, the “Population Normal (%)” value [4] was 98% and the “Population Pyknosed Nuclei (%)” value [4] was 4%. For the same compound, the “Population Tubulin-Different-Phenotype (%)” value [4] was 4%, the “Total Cell Count” value [4] was 1684 and the “Population Apoptotic (%)” value [5] was 22%. For the same compound, the “Population Fragmented Nuclei (%)” value [5] was 7%, the “Population Healthy Nuclei (%)” value [5] was 79% and the “Population Hoechst High Intensity Objects (%)” value [5] was 5%. The “Population Membrane Permeable-Phenotype (%)” value [5] was 5%, the “Population Mitochondria Different-Phenotype (%)” value [5] was 4% and the “Population Mitotic Cells (%)” value [5] was 77%. The “Population Normal (%)” value [5] was 94%, the “Population Pyknosed Nuclei (%)” value [5] was 12% and the “Population Tubulin-Different-Phenotype (%)” value [5] was 11%. For the same compound, the “Total Cell Count” value [5] was 702, the “Population Apoptotic (%)” value [6] was 3% and the “Population Fragmented Nuclei (%)” value [6] was 17%. The “Population Hoechst High Intensity Objects (%)” value [6] was 2%, the “Population Membrane Permeable-Phenotype (%)” value [6] was 4% and the “Population Mitochondria Different-Phenotype (%)” value [6] was 3%. The “Population Mitotic Cells (%)” value [6] was 96%, the “Population Normal (%)” value [6] was 97% and the “Population Pyknosed Nuclei (%)” value [6] was 2%. For the same compound, the “Population Tubulin-Different-Phenotype (%)” value [6] was 14%, the “Total Cell Count” value [6] was 1975 and the “Population Apoptotic (%)” value [7] was 28%. For the same compound, the “Population Fragmented Nuclei (%)” value [7] was 10%, the “Population Healthy Nuclei (%)” value [7] was 80% and the “Population Hoechst High Intensity Objects (%)” value [7] was 5%. The “Population Membrane Permeable-Phenotype (%)” value [7] was 12%, the “Population Mitochondria Different-Phenotype (%)” value [7] was 1% and the “Population Mitotic Cells (%)” value [7] was 71%. For the same compound, the “Population Normal (%)” value [7] was 94%, the “Population Pyknosed Nuclei (%)” value [7] was 9% and the “Population Tubulin-Different-Phenotype (%)” value [7] was 6%. The “Total Cell Count” value [7] was 840, the “Population Apoptotic (%)” value [8] was 6% and the “Population Fragmented Nuclei (%)” value [8] was 21%. The “Population Healthy Nuclei (%)” value [8] was 75%, the “Population Hoechst High Intensity Objects (%)” value [8] was 2% and the “Population Membrane Permeable-Phenotype (%)” value [8] was 5%. For the same compound, the “Population Mitotic Cells (%)” value [8] was 93%, the “Population Normal (%)” value [8] was 97% and the “Population Pyknosed Nuclei (%)” value [8] was 2%. The “Population Tubulin-Different-Phenotype (%)” value [8] was 5% and the “Total Cell Count” value [8] was 2845.

Source: ChEMBL document CHEMBL4689842, “EUbOPEN Chemogenomics Library wave 1” (2021)
